Screens as filed in PubChem BioAssay.
The full list was thinned out, with hits kept by preference.
Redox H2O2 prof – compounds producing H2O2 with reducing agent – biochemical, NIH compound library profiling, artefact control for MLSCN library redox annotation, primary screen; DTT-dependent redox cycling H2O2, phenol red/HRP absorbance; 100% = 100 µM peroxide control, 0% = buffer; activation, % at 10 µM; 200,000 compounds, 0.03% hits;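 active means activation of at least 50% relative to the plate's high and low controls in the primary single-dose screen; inactive means activation below 50%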;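 further: compound incubated with DTT at 0.8 mM final as the reducing agent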
Diaphorase inh – inhibits diaphorase or chemically oxidizes, flagging diaphorase assay artifacts. diaphorase resazurin-to-resorufin fluorescence, NADH, 16 min; bacterial (C. kluyveri) enzyme, not human. 190,000 compounds, 0.69% hits. inhibition, % at 20 µM;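 active means primary screen inhibition at 20 µM above a set limit, cut at about 50% in these data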;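 further: plate controls were DMSO with full reaction for no effect and wells lacking NADH for full effect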
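Assay system: diaphorase enzyme from Clostridium kluyveri. Quantity: enzyme working solution with 0.14 U/mL diaphorase. Schedule: reaction incubation of 16 min at room temperature. Technique: resorufin fluorescence, excitation 544 nm, emission 590 nm. Controls: No-NADH positive control and DMSO neutral control.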
G6PDH counter – L. mesenteroides G6PDH inhibition counter-screen; inhibition, % at 5 µM; Purified L. mesenteroides G6PDH, diaphorase/resazurin coupled fluorescence, 45 min; 200,000 compounds, 0.12% hits
Lmaj promast – reduces viability of Leishmania major promastigotes. 200,000 compounds, 9% hits. resazurin fluorescence viability. inhibition, % at 10 µM. AID 1063;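 further: promastigotes grown with compound for 44 hours at 28 °C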
Diaph act CS – diaphorase activation or chemical reduction counter-screen; Diaphorase/resazurin coupled assay, resorufin fluorescence, 16 min; active compounds read high; 1 = vehicle wells, 0 = NADH-free wells; activation factor at 20 µM; 190,000 compounds, 0.005% hits;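 active means diaphorase activity raised at least twofold by the compound at 20 µM; inactive means activation factor below 2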
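Test system: Clostridium kluyveri diaphorase, purified enzyme. Buffer or medium: 50 mM HEPES pH 7.4 buffer plus MgCl2 and Tween 20. Also added: 0.114 mM NADH and 0.1 mM resazurin, final amounts. Dosing: compound 20 µM once, DMSO 1%. Schedule: 16 min enzyme reaction, ambient temperature. Detection: fluorescence of resorufin, 544 nm excitation, 590 nm emission.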
PfGluPho inh – PfG6PD (Plasmodium falciparum) enzyme inhibition | PfGluPho enzyme, NADPH resazurin-diaphorase fluorescence | AID 504690 | 350,000 compounds, 0.78% hits | inhibition, % at 20 µM;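 active means inhibition reaching at least a set limit at 20 µM in the primary screen, cut at about 59% in these data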;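 further: 0% = DMSO wells with substrate and 100% = DMSO wells lacking glucose-6-phosphate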
Lmaj promast 1uM – L. major promastigote growth inhibition, 1 uM repeat. resazurin fluorescence, 48 h. AID 1258. 1,100 compounds, 13% hits. shares compounds with Lmaj promast. inhibition, % at 1 µM;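 active means inhibition above about 50% in both repeat tests, limit read from the data; inconclusive means one repeat under the set limit, the other over it; inactive means both repeats under the set limit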
* = called active by the depositor; ? = inconclusive; . = no result shown. Unless noted, no stated cut-off is given here; in the data, active means inhibition above about 50%; inactive means the rest.

SMILES | Redox H2O2 prof | Diaphorase inh | G6PDH counter | Lmaj promast | Diaph act CS | PfGluPho inh | Lmaj promast 1uM
O=C1C=C(N2CCOCC2)c2cccc3cccc1c23 | . | . | . | . | . | 20 | .
N=C(N)c1ccc(OCCCCCOc2ccc(C(=N)N)cc2)cc1 | 0 | -37 | 19 | 100* | 1.4 | 4 | 100*
COC(=O)c1cc(S(=O)(=O)N2CCC(c3cc(OC)ccc3OC)C2)c[nH]1 (stereo not given) | . | . | . | . | . | -3 | .
NC1=NC2=C(CCCC2)C2(CCCCC2)S1 | 3 | -3 | 4 | 54* | 1 | 8 | 15
OCCC1CN(Cc2cnc(-c3ccc(Cl)cc3)nc2)CCN1C1CCCCC1 (stereo not given) | 0 | -3 | 2 | 87* | 1 | 5 | 12
OCC1(Cc2ccccc2)CCN(C2CCN(c3ccccc3F)CC2)CC1 | -1 | -18 | 9 | 86* | 1.2 | -11 | ?
CC(=O)N1CCN(C(=O)c2cccc(S(=O)(=O)N3CCOCC3)c2)CC1 | . | . | . | . | . | -16 | .
CCOC(=O)c1c(NC(=O)CSc2nnc(-c3ccncc3)n2Cc2ccco2)sc(C(C)=O)c1C | 1 | . | . | -2 | . | 6 | .
CC1(C)Cc2ccccc2C(NNC(=O)c2ccccn2)=N1 | 0 | 2 | 8 | 98* | 1 | 43 | -7
COC(=O)c1ccc(NC(=O)COC(=O)c2cccc3c(=O)c(C)c(-c4ccccc4)oc23)cc1 | 0 | 16 | -28 | 0 | 0.8 | 7 | .
COc1ccc(C2C3C(=O)N(Cc4ccccc4)C(=O)C3ON2c2ccccc2)c(OC)c1OC (stereo not given) | 3 | 29 | 2 | 74* | 0.7 | 4 | -10
Cc1cc(C)nc(/N=C(\NC(=O)C(C)(C)C)Nc2ccc(F)cc2)n1 | . | . | . | . | . | -3 | .
CCOc1ccc(CSC2=NCCN2)cc1[N+](=O)[O-] | 2 | 11 | 1 | 9 | 0.9 | -11 | .
CCN(CC(=O)Nc1ccc2c(c1)OCCO2)C(=O)C(C)Oc1ccc(F)cc1 (stereo not given) | . | . | . | . | . | 0 | .
Cn1c(C(=O)NCCN2CCOCC2)cc2sccc21 | 0 | 10 | 9 | 6 | 0.9 | -14 | .
N#Cc1c(-c2ccc(Cl)cc2)n(O)c2ccccc12 | . | . | . | . | . | -7 | .
CCCCCCCSc1nnc(N)s1 | . | . | . | . | . | 0 | .
N/C(=N\OC(=O)CCC1CCCCC1)c1ccc([N+](=O)[O-])cc1 | 2 | 6 | 5 | 76* | 0.9 | -5 | 1
Cc1ccc(C(CCN)c2ccco2)cc1 (stereo not given) | 1 | 11 | 6 | 98* | 0.9 | -14 | -9
O=c1[nH]sc2ccccc12 | 0 | -12 | 2 | 67* | 1.1 | 65* | 31
CCc1ccc2oc(-c3ccc(OC)cc3)cc(=Nc3c(C)n(C)n(-c4ccccc4)c3=O)c2c1 | 0 | 13 | 6 | 90* | 0.9 | 10 | 1
COc1ccc(C(=O)/C=C/c2cn(CN3CCN(C)CC3)c3ccccc23)cc1 | 0 | 12 | 0 | 93* | 0.9 | 45 | -5
Cc1ccc(NC(=S)c2nc3ccccc3[nH]2)cc1 | -4 | 5 | 12 | 70* | 1 | 1 | -4
CN(CCN1CCc2ccccc2C1)Cc1nc(Cc2ccccc2F)no1 | 0 | 6 | 7 | 85* | 0.9 | -10 | 72*
N#CC1=C(N)OC2=C(C(=O)CCC2)C12C(=O)N1CCCc3cccc2c31 (stereo not given) | 0 | 3 | 1 | 60* | 1 | 16 | -14
SMILES | Redox H2O2 prof | Diaphorase inh | G6PDH counter | Lmaj promast | Diaph act CS | PfGluPho inh | Lmaj promast 1uM
CCn1cc(S(=O)(=O)N2CCCC2)cn1 | . | . | . | . | . | -6 | .
OCCSc1nc(-c2ccccc2)nc2c1CCC2 | 0 | 14 | 6 | 52* | 0.9 | -5 | -13
Cc1cc(C)cc(N=Cc2ccc([N+](=O)[O-])s2)c1 | 0 | 20 | 15 | 100* | 0.8 | 62* | 13
c1ccc(-c2n[nH]c(-c3ccccn3)n2)nc1 | 2 | 10 | 1 | 100* | 0.9 | -19 | -9
CCOC(=O)C1=C(COC(=O)[C@@H](NC(=O)c2cccc(C)c2)C(C)C)NC(=O)NC1C (stereo not given in full) | . | . | . | . | . | 4 | .
COc1ccc(N(C(=O)COc2cccc(C)c2)S(=O)(=O)c2ccc(C)cc2)cc1 | 0 | 19 | 10 | 52* | 0.8 | 15 | -12
CCC(=O)Nc1nc(C)c(-c2csc(Nc3ccccn3)n2)s1 | 0 | 14 | -2 | 62* | 0.9 | 22 | 6
COC(=O)c1ccc(CN(Cc2ccc(C(=O)OC)o2)C(C)(C)C)o1 | 0 | -4 | -2 | 97* | 1 | 5 | -12
Cc1c(Br)c([N+](=O)[O-])nn1CCCC(=O)Nc1sc2c(c1C#N)CCC2 | 0 | 26 | -22 | 82* | 0.7 | 56 | -3
O=C1CCC[C@@H]2[C@H](Cc3ccccc3)[C@@H](O)C[C@@H]3CCN1[C@@H]32 | . | . | . | . | . | -7 | .
CCOc1ccc(S(=O)(=O)N2CCOCC2)cc1NC(=O)CCOc1ccc(C(C)(C)C)cc1 | . | . | . | . | . | 1 | .
CCOC(=O)c1c(O)c(Cl)c(C)[nH]c1=O | -1 | -2 | 9 | -6 | 1 | 18 | .
CCOC(=O)N1CCN(CC(O)COc2cc(C)ccc2C(C)C)CC1 (stereo not given) | 0 | 16 | 18 | 4 | 0.8 | 4 | .
CCNC(=S)N(CCc1cccc(C)c1)Cc1cc2cc(OC)c(OC)cc2[nH]c1=O | 0 | 20 | 13 | 8 | 0.8 | 11 | .
CCOc1ccc2[nH]c(=O)c(CN(Cc3ccco3)C(CC)c3nnnn3Cc3ccccc3)cc2c1 (stereo not given) | 1 | 25 | 7 | 41 | 0.7 | 24 | .
NC(C(=O)O)C1CC(Cl)=NO1 (stereo not given) | 1 | 6 | 8 | 100* | 0.9 | . | 94*
CC(Cc1ccccn1)NC(=O)CCc1nnc(C2CCCCC2)o1 (stereo not given) | -1 | 2 | 23 | -3 | 1 | -4 | .
c1ccc(-n2nnnc2-c2cnc(-c3cccnc3)nc2-c2cccs2)cc1 | 0 | 5 | 4 | 95* | 0.9 | -6 | -13
COc1ccccc1NC(=O)N(Cc1ccccc1)C1=NCC(C)S1 (stereo not given) | 0 | 14 | -7 | 20 | 0.9 | 13 | .
CCCCOCCCNS(=O)(=O)c1ccccc1 | -1 | 15 | 11 | 0 | 0.8 | -5 | .
